Experiments:
Assay type in all cases: functional
HOP-18 = experiment: Growth inhibition of human HOP18 cells
Summary of the method: (§1)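 NCI 60-human-tumour-cell-line primary in vitro screen. Each compound was tested eight separate times across three concentration ranges with upper limits of 10⁻⁴, 10⁻⁵ and 10⁻⁶ M. Each range used five 10-fold dilutions. GI₅₀, TGI and LC₅₀ were calculated from the concentration-response curves for each cell line, and averaged mean-graph values were constructed from them.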

SK-MEL-2 = experiment: Growth inhibition of human SK-MEL-2 cells; summary of the method: as §1
SNB-19 = experiment: Growth inhibition of human SNB19 cells; summary of the method: as §1
ACHN = experiment: Growth inhibition of human ACHN cells; summary of the method: as §1
NCI-H23 = experiment: Growth inhibition of human NCI-H23 cells; summary of the method: as §1
NCI-H322M = experiment: Growth inhibition of human NCI-H322M cells; summary of the method: as §1
IGROV-1 = experiment: Growth inhibition of human IGROV1 cells; summary of the method: as §1
KM12 = experiment: Growth inhibition of human KM12 cells; summary of the method: as §1
RPMI-8226 = experiment: Growth inhibition of human RPMI8226 cells; summary of the method: as §1
SF-268 = experiment: Growth inhibition of human SF268 cells; summary of the method: as §1
Malme-3M = experiment: Growth inhibition of human MALME-3M cells; summary of the method: as §1
UO-31 = experiment: Growth inhibition of human UO31 cells
Summary of the method: (§2)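 NCI 60-human-tumour-line in vitro primary screen. Each compound tested eight separate times over three concentration ranges (upper limits 10⁻⁴, 10⁻⁵ and 10⁻⁶ M), each range as five 10-fold dilutions. GI₅₀ (also TGI and LC₅₀) derived from the concentration-response curves, reported as averaged values per cell line (negative log₁₀).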

MOLT-4 = experiment: Growth inhibition of human MOLT4 cells; summary of the method: as §1
XF498 = experiment: Growth inhibition of human XF498 cells; summary of the method: as §2
EKVX = experiment: Growth inhibition of human EKVX cells; summary of the method: as §1
RXF 393 = experiment: Growth inhibition of human RXF393 cells; summary of the method: as §1
KM-20L2 = experiment: Growth inhibition of human KM20L2 cells; summary of the method: as §1
HOP-62 = experiment: Growth inhibition of human HOP62 cells; summary of the method: as §1
OVCAR-3 = experiment: Growth inhibition of human OVCAR-3 cells; summary of the method: as §1
COLO 205 = experiment: Growth inhibition of human COLO205 cells; summary of the method: as §1
HL-60 = experiment: Growth inhibition of human HL-60(TB) cells; summary of the method: as §1
CAKI-1 = experiment: Growth inhibition of human Caki1 cells; summary of the method: as §1
HCT-15 = experiment: Growth inhibition of human HCT15 cells; summary of the method: as §1
DMS-114 = experiment: Growth inhibition of human DMS114 cells; summary of the method: as §1
OVCAR-5 = experiment: Growth inhibition of human OVCAR5 cells; summary of the method: as §1
SK-OV-3 = experiment: Growth inhibition of human SKOV3 cells; summary of the method: as §1
SN12C = experiment: Growth inhibition of human SN12C cells; summary of the method: as §1
OVCAR-8 = experiment: Growth inhibition of human OVCAR8 cells; summary of the method: as §1
SR = experiment: Growth inhibition of human SR cells; summary of the method: as §2
SNB-78 = experiment: Growth inhibition of human SNB78 cells; summary of the method: as §2
[1] = read-out: pLC50 (the source's name) (converted)

Molecule `O=C1N[C@H]2[C@H](O)[C@H](O)[C@@H](O)C[C@@H]2c2cc3c(cc21)OCO3` has a GI50 (HOP-18) of 158 nM, a CC50 (HOP-18; [1]) of 79400 nM and a TGI (HOP-18; read-out: pTGI (converted)) of 1700 nM. For the same molecule, the GI50 (SK-MEL-2) was 38 nM, the CC50 (SK-MEL-2; [1]) was 5500 nM and the TGI (SK-MEL-2; read-out: pTGI (converted)) was 331 nM. The GI50 (SNB-19) was 41.7 nM, the CC50 (SNB-19; [1]) was 93300 nM and the TGI (SNB-19; read-out: pTGI (converted)) was 1000 nM. For the same molecule, the GI50 (ACHN) was 81.3 nM, the CC50 (ACHN; [1]) was 11000 nM and the TGI (ACHN; read-out: pTGI (converted)) was 794 nM. The GI50 (NCI-H23) was 53.7 nM, the CC50 (NCI-H23; [1]) was 6460 nM and the TGI (NCI-H23; read-out: pTGI (converted)) was 363 nM. The GI50 (NCI-H322M) was 70.8 nM, the CC50 (NCI-H322M; [1]) was 57500 nM and the TGI (NCI-H322M; read-out: pTGI (converted)) was 708 nM. The GI50 (IGROV-1) was 141 nM, the CC50 (IGROV-1; [1]) was 67600 nM and the TGI (IGROV-1; read-out: pTGI (converted)) was 1100 nM. It also gave a GI50 (KM12) of 46.8 nM, a CC50 (KM12; [1]) of 24000 nM and a TGI (KM12; read-out: pTGI (converted)) of 912 nM. The GI50 (RPMI-8226) was 95.5 nM, the CC50 (RPMI-8226; [1]) was over 100000 nM and the TGI (RPMI-8226; read-out: pTGI (converted)) was 776 nM. For the same molecule, the GI50 (SF-268) was 70.8 nM, the CC50 (SF-268; [1]) was 63100 nM and the TGI (SF-268; read-out: pTGI (converted)) was 1510 nM. For the same molecule, the GI50 (Malme-3M) was 75.9 nM, the CC50 (Malme-3M; [1]) was 8510 nM and the TGI (Malme-3M; read-out: pTGI (converted)) was 417 nM. For the same molecule, the GI50 (UO-31) was 100 nM, the CC50 (UO-31; [1]) was 44700 nM and the TGI (UO-31; read-out: pTGI (converted)) was 955 nM. For the same molecule, the GI50 (MOLT-4) was 44.7 nM, the CC50 (MOLT-4; [1]) was over 100000 nM and the TGI (MOLT-4; read-out: pTGI (converted)) was 1910 nM. It also gave a GI50 (XF498) of 81.3 nM, a CC50 (XF498; [1]) of 20900 nM and a TGI (XF498; read-out: pTGI (converted)) of 724 nM. For the same molecule, the GI50 (EKVX) was 331 nM, the CC50 (EKVX; [1]) was 81300 nM and the TGI (EKVX; read-out: pTGI (converted)) was 3720 nM. It also gave a GI50 (RXF 393) of 72.4 nM, a CC50 (RXF 393; [1]) of 2510 nM and a TGI (RXF 393; read-out: pTGI (converted)) of 417 nM. It also gave a GI50 (KM-20L2) of 51.3 nM, a CC50 (KM-20L2; [1]) of 66100 nM and a TGI (KM-20L2; read-out: pTGI (converted)) of 912 nM. It also gave a GI50 (HOP-62) of 64.6 nM, a CC50 (HOP-62; [1]) of 10000 nM and a TGI (HOP-62; read-out: pTGI (converted)) of 501 nM. The GI50 (OVCAR-3) was 83.2 nM, the CC50 (OVCAR-3; [1]) was 45700 nM and the TGI (OVCAR-3; read-out: pTGI (converted)) was 501 nM. It also gave a GI50 (COLO 205) of 53.7 nM, a CC50 (COLO 205; [1]) of 457 nM and a TGI (COLO 205; read-out: pTGI (converted)) of 200 nM. The GI50 (HL-60) was 32.4 nM, the CC50 (HL-60; [1]) was 30200 nM and the TGI (HL-60; read-out: pTGI (converted)) was 191 nM. It also gave a GI50 (CAKI-1) of 191 nM, a CC50 (CAKI-1; [1]) of over 100000 nM and a TGI (CAKI-1; read-out: pTGI (converted)) of 1410 nM. It also gave a GI50 (HCT-15) of 85.1 nM, a CC50 (HCT-15; [1]) of 85100 nM and a TGI (HCT-15; read-out: pTGI (converted)) of 1200 nM. It also gave a GI50 (DMS-114) of 50.1 nM, a CC50 (DMS-114; [1]) of 14100 nM and a TGI (DMS-114; read-out: pTGI (converted)) of 513 nM. For the same molecule, the GI50 (OVCAR-5) was 324 nM, the CC50 (OVCAR-5; [1]) was over 100000 nM and the TGI (OVCAR-5; read-out: pTGI (converted)) was 2400 nM. The GI50 (SK-OV-3) was 91.2 nM, the CC50 (SK-OV-3; [1]) was over 100000 nM and the TGI (SK-OV-3; read-out: pTGI (converted)) was 1100 nM. For the same molecule, the GI50 (SN12C) was 141 nM, the CC50 (SN12C; [1]) was 18200 nM and the TGI (SN12C; read-out: pTGI (converted)) was 1820 nM. It also gave a GI50 (OVCAR-8) of 70.8 nM, a CC50 (OVCAR-8; [1]) of 72400 nM and a TGI (OVCAR-8; read-out: pTGI (converted)) of 2290 nM. It also gave a GI50 (SR) of 52.5 nM, a CC50 (SR; [1]) of 56200 nM and a TGI (SR; read-out: pTGI (converted)) of 3240 nM. For the same molecule, the GI50 (SNB-78) was 87.1 nM and the CC50 (SNB-78; [1]) was 83200 nM.

— ChEMBL document CHEMBL1147379, “Antineoplastic agents, 256. Cell growth inhibitory isocarbostyrils from Hymenocallis” (1993)
